71 compounds from PubChem BioAssay AID617 (SRMLSC, 2007) can be followed below.

Bounds are passed on as bounds.

For this assay, the system named is E. coli BW25113 ΔtolC growth inhibition, OD615. In words: E. coli ΔtolC antibacterial growth inhibition – strain BW25113 ΔtolC::kan, dose response (AID 617). In a few lines: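 Material: E. coli BW25113 ΔtolC::kan bacteria; input: inoculum from 1:1000-diluted 1.5 h subculture; medium: kanamycin-containing LB broth, 50 µg/mL; dosing: compounds in serially diluted dose-response series; incubation: 20 h exposure at 37 °C; measured by: absorbance at 615 nm; control set: chloramphenicol control, 30 µM final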
Take `CCOc1ccc(N(CC(=O)Nc2cccc(OC)c2)S(=O)(=O)c2c(C)noc2C)cc1`: the IC50 is 22.8 µM.

On to `O=C(Nc1nnc(-c2ccccc2)o1)c1ccc(Cl)cc1`, for which the IC50 is 0.17 µM.

`CC1(C)Cc2c(c(N3CCCC3)nc3sc4c(N5CCN(CCO)CC5)ncnc4c23)CO1`: the IC50 was 18.1 µM.

For the compound `Cc1cccc(Cn2c(=O)c3c(nc4n3CCCN4Cc3ccccc3)n(C)c2=O)c1`, the IC50 is 20 µM.

For the compound `CCOC(=O)C1CCN(c2nc3cc(OC)ccc3cc2C#N)CC1`, the IC50 is 14.9 µM.

Consider `Cc1ccc(C2CC(c3cccc(Br)c3)Nc3nnnn32)cc1` (stereo unspecified), for which the IC50 is 13 µM.

With `Cc1cc(Nc2ccccc2)n(-c2nc3ccccc3[nH]2)n1`, the IC50 was 4.9 µM.

For `CCN(c1cccc(C(F)(F)F)c1)S(=O)(=O)c1ccc2c(c1)CCN2C(=O)C1CC1`, the IC50 is 50.9 µM.

On to `CC1CCN(S(=O)(=O)c2ccc(Cl)cc2Br)CC1`, for which the IC50 was 17.5 µM.

Take `Cc1ccc(C(C(=O)NC2CCCC2)N(Cc2cccs2)C(=O)CNC(=O)c2cccs2)o1` (stereo unspecified): the IC50 was 22.3 µM.

In the case of `Cc1[nH]n2c(=O)cc(C(C)(C)C)nc2c1-c1ccccc1`, the IC50 was 1.56 µM.

In the case of `CCc1c(O)nc(SCc2ccccc2)n(C(C)CC)c1=O` (stereo unspecified), the IC50 was 4.28 µM.

Turning to `Cc1ccccc1-c1nc(CS(=O)(=O)CC(=O)N2CCc3ccccc3C2)c(C)o1`, the IC50 is 31.7 µM.

Consider `CCSC1=C(C#N)C(c2ccc(Cl)cc2)C2=C(CCCC2=O)N1` (stereo unspecified), for which the IC50 was 8.21 µM.

`CC(C)Cc1cc(C(=O)Nc2sc3c(c2C#N)CCCC3)no1`: the IC50 is 8.44 µM.

`CN(c1ccccc1)C(c1ccc(F)cc1)c1nnnn1C1CCCC1` (stereo unspecified): the IC50 is 11.1 µM.

For the compound `Cc1cc(N2CCN(C(c3ccccc3)c3ccccc3)CC2)n2ncnc2n1`, the IC50 was 26.6 µM.

Regarding `c1ccc2c(c1)oc1c(N3CCN(Cc4ccc5c(c4)OCO5)CC3)ncnc12`, the IC50 was 10.9 µM.

For `CCOC(=O)c1cn(CC)c2cc(N3CCSCC3)c(F)cc2c1=O`, the IC50 was 1.4 µM.

In the case of `COc1c(N2CCNC(C)C2)c(F)cc2c(=O)c(C(=O)O)cn(C3CC3)c12` (stereo unspecified), the IC50 was < 0.2 µM.

On to `CN(c1cccc(NC(=O)Nc2cccc(Cl)c2)c1)S(C)(=O)=O`, for which the IC50 was 12.7 µM.

As for `O=C(Nc1nnc(-c2ccccc2)o1)c1nc2ccccc2s1`, the IC50 is 1.34 µM.

As for `Brc1ccc(CSc2nnc(-c3ccccn3)n2Cc2ccco2)cc1`, the IC50 was 9.85 µM.

Consider `CCCc1nc(SC2CCCC2)c2c(=O)n(C)c(=O)n(C)c2n1`, for which the IC50 is 13.6 µM.

For `CCCSc1oc(-c2ccco2)nc1S(=O)(=O)c1ccccc1`, the IC50 was 9.73 µM.

`CCCCc1cc(O)c(CCCC)c(O)c1`: the IC50 is 10.9 µM.

For `O=C(c1cccs1)N(Cc1nc2sc3c(c2c(=O)[nH]1)CCCC3)C1CCCC1`, the IC50 was 9.95 µM.

With `CO[C@@]1(NC(=O)Cc2cccs2)C(=O)N2C(C(=O)O)=C(COC(N)=O)CS[C@@H]21`, the IC50 was 2 µM.

Regarding `COc1ccc(OC)c(S(=O)(=O)n2cnc3cc(C)c(C)cc32)c1`, the IC50 is 11.4 µM.

Regarding `C=C(C)COc1ccc(-c2n[nH]c(C)c2Oc2ccccc2OC)c(O)c1`, the IC50 was 8.36 µM.

For the compound `COc1ccc(NS(=O)(=O)c2ccc3c(c2)Cc2ccccc2-3)cn1`, the IC50 is 10.7 µM.

With `Cc1oc2c(CN3CCCC3)c(O)ccc2c(=O)c1-c1ccc(Br)cc1`, the IC50 is 25.5 µM.

In the case of `O=C(Nc1nnc(-c2ccccc2Cl)o1)c1cccnc1`, the IC50 was 16.7 µM.

Turning to `CCOC(=O)CSC1=C(C#N)C(c2ccco2)C(C(=O)Nc2cccc(C(F)(F)F)c2)=C(C)N1` (stereo unspecified), the IC50 was 9.34 µM.

As to `c1coc(CN(Cc2cccs2)Cc2nnnn2C2CCCCC2)c1`, the IC50 was 19.6 µM.

For `O=C(CSc1nc2ccccc2o1)Nc1nc2c(s1)CCCC2`, the IC50 was 8.02 µM.

Consider `CC(C)CCOC(=O)c1c(N)n(CC2CCCO2)c2nc3ccccc3nc12` (stereo unspecified), for which the IC50 was 18.3 µM.

As to `COc1ccc(CCN2C(=O)c3[nH]nc(-c4ccccc4O)c3C2c2ccc(C)cc2)cc1OC` (stereo unspecified), the IC50 was 13.8 µM.

In the case of `O=c1c(-c2nc3ccccc3o2)c2oc3ccccc3n2c2ccccc12`, the IC50 was 17.6 µM.

For `CCS(=O)(=O)n1nc(-c2ccccc2)nc1SCc1ccccc1`, the IC50 is 15.7 µM.

As to `CCCOC(=O)c1ccc(Oc2cn[nH]c2-c2ccc(OCC)cc2O)cc1`, the IC50 is 13.6 µM.

Take `CCCOc1ccc(C2C(C(=O)c3ccc(C)o3)=C(O)C(=O)N2Cc2cccnc2)cc1` (stereo unspecified): the IC50 is 36.1 µM.

For the compound `O=C(Nc1ccc(Cl)c(C(F)(F)F)c1)c1ccco1`, the IC50 was 7.46 µM.

Turning to `COc1ccccc1C1SCCN1S(=O)(=O)c1cccc(C(F)(F)F)c1` (stereo unspecified), the IC50 is 16.4 µM.

As for `Oc1c(CN2CCN(c3ccccn3)CC2)cc(Cl)c2cccnc12`, the IC50 was 11.4 µM.

With `COc1ccccc1N1CCN(C(=O)c2cc(-c3cccc(Cl)c3)on2)CC1`, the IC50 was 12.9 µM.

Take `CCOC(=O)c1c(C)oc2ccc(NS(=O)(=O)c3ccc4c5c(cccc35)C(=O)N4)cc12`: the IC50 was 16.3 µM.

For `CCCC1=C(C(=O)OCC)C(c2cc(Cl)cc(OC)c2OCC(=O)OCC)NC(=O)N1` (stereo unspecified), the IC50 was 24.5 µM.

Take `O=C(CSc1nnnn1C1CCCCC1)Nc1nc2c(s1)CCCC2`: the IC50 was 10.2 µM.

In the case of `COc1ccc(S(=O)(=O)C(C#N)c2nc3ccccc3nc2N2CCCC(C)C2)cc1` (stereo unspecified), the IC50 is 6.97 µM.

For the compound `CCSc1oc(-c2ccccc2)nc1S(=O)(=O)c1ccccc1`, the IC50 is 11.1 µM.

On to `COc1ccc(S(=O)(=O)N(Cc2cccs2)C2CCCC2)cc1`, for which the IC50 is 8.13 µM.

Regarding `CCCCc1ccc(C2C(C#N)=C(N)SC(N)=C2C#N)s1`, the IC50 was 13.8 µM.

`N#CC1=C(N)NC(SCc2ccccc2)=C(C#N)C12CCCCC2`: the IC50 was 2.12 µM.

For `CCOC(=O)N1CCN(C(=O)COc2ccc(S(=O)(=O)Nc3ccc(OCC)cc3)cc2)CC1`, the IC50 is 2 µM.

On to `COc1ccccc1-c1cc(C(=O)NCc2ccc(F)cc2)no1`, for which the IC50 was 9.85 µM.

For `CCc1c(O)nc(SCC(=O)Nc2ccc(C)cc2)n(C2CCCCC2)c1=O`, the IC50 is 7.36 µM.

For the compound `COc1nnc(-c2ccc(N3CCCCC3)c(N)c2)c2ccccc12`, the IC50 is 11.9 µM.

As for `Cc1ccc(-c2csc3ncnc(Sc4nnc(CN5CCCCCC5=O)o4)c23)cc1`, the IC50 was 21.6 µM.

Consider `N#Cc1nc(Cc2cccc3ccccc23)oc1NCCCn1ccnc1`, for which the IC50 is 24.2 µM.

For `CCCc1cc(C(=O)Nc2cccc(Cl)c2)no1`, the IC50 is 14.6 µM.

With `O=C(Nc1ccccc1N1CCCCC1)c1cccs1`, the IC50 was 12.8 µM.

Regarding `O=C(CN(C1CC1)S(=O)(=O)c1ccc(S(=O)(=O)NC2CCCCC2)cc1)Nc1ccccc1`, the concentration for half-maximal inhibition (IC50) was 10.5 µM.

`CCC(C)(C)n1nnnc1CN(Cc1ccc(Cl)cc1)Cc1ccco1`: the IC50 was 12.6 µM.

As for `COc1cc(-c2nnc(SCc3ccccc3Cl)o2)cc(OC)c1OC`, the IC50 is 10.2 µM.

With `CCOC(=O)c1c(C)n(C)c2ccc(OCC(O)Cn3nc(C)c(Br)c3C)cc12` (stereo unspecified), the IC50 was 5.74 µM.

For `Cc1ccc(-n2c(=O)[nH]cc(C(=O)Nc3ccc4c(c3)OCCO4)c2=O)cc1C`, the IC50 was 26.9 µM.

As for `Cc1ccc(SC/C(O)=C(\C#N)c2nc3ccccc3s2)cc1`, the IC50 was 1.03 µM.

Turning to `CC(C)(C)c1ccc(-c2nnc(SCCC#N)n2C2CCCC2)cc1`, the IC50 was 15.8 µM.

Take `CCOc1cc(C)c(Cl)cc1S(=O)(=O)n1nnc2ccccc21`: the IC50 is 11.6 µM.

For `Cc1ccc(C)c(S(=O)(=O)C(C#N)c2nc3ccccc3nc2N2CCOCC2)c1` (stereo unspecified), the IC50 was 11.6 µM.
